pIC50: −log10 of the molar value.
Key:
RAW264.7 [1] = assay: Downregulation of ARG1 mRNA expression in mouse RAW264.7 cells after 48 hrs by qRT-PCR analysis relative to DMSO; type: functional, cell-based
Summary of the method: (§1)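 RAW264.7 macrophages were treated 48 h with compound at 0.08, 0.4 or 2.0 μM, or DMSO vehicle. Total RNA was extracted with TRIzol and transcripts were quantified by qRT-PCR using gene-specific primers. Run three times, each in triplicate.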

[2] = target: Fibroblast growth factor receptor 3 (Homo sapiens, UniProt P22607); assay: Inhibition of cytoplasmic recombinant human His-tagged FGFR3 (399 to 806 residues) expressed in baculovirus using tyr4 peptide as substrate after 1 hr by FRET-based Z'-Lyte assay
Homo sapiens = species: Homo sapiens; assay: Selectivity ratio of IC50 for recombinant cytoplasmic human His-tagged KIT expressed in baculovirus to IC50 for recombinant human His-tagged CSF1R cytoplasmic domain (538 to 910 residues) expressed in baculovirus
[3] = target: Epidermal growth factor receptor (Homo sapiens, UniProt P00533); assay: Inhibition of recombinant human wild type GST-tagged EGFR cytoplasmic domain (668 to 1210 residues) expressed in baculovirus using tyr4 peptide as substrate after 1 hr by FRET-based Z'-Lyte assay
[4] = target: T1, Macrophage colony-stimulating factor 1 receptor (Mus musculus) (UniProt P09581); assay: Inhibition of CSF1R phosphorylation in mouse RAW264.7 cells assessed as reduction in AKT phosphorylation at 80 nM preincubated for 6 hrs followed by CSF1 stimulation for 20 mins by Western blot analysis relative to control; type: cell-based
T1 sequence (whole entry): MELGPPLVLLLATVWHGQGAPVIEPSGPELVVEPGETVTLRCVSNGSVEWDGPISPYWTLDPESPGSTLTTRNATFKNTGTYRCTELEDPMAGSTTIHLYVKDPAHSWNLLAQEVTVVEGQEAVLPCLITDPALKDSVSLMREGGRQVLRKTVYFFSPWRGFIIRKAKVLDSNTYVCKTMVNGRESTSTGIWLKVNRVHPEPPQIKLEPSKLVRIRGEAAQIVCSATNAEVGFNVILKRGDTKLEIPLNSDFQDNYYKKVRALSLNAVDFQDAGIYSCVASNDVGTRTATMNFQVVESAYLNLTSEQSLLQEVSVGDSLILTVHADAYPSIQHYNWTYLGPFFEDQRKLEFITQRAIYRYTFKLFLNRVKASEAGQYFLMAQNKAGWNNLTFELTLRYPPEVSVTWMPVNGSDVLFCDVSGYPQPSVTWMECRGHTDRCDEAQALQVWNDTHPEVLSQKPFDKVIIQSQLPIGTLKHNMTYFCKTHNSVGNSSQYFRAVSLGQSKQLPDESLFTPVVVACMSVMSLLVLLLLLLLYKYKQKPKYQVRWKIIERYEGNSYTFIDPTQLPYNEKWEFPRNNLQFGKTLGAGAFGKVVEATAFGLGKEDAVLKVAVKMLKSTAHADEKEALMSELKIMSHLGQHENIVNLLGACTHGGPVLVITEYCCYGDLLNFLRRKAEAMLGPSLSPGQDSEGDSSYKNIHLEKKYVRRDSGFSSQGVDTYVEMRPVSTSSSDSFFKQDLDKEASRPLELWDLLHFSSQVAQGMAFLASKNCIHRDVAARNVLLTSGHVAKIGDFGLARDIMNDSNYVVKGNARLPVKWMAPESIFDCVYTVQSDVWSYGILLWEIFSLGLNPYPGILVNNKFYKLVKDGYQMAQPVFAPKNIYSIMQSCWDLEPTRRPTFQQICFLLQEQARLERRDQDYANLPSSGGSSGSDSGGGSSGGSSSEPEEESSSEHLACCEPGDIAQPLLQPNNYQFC
Summary of the method: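 RAW264.7 cells were seeded, incubated overnight and treated 6 h with graded compound concentrations, then stimulated 20 min with CSF-1 (50 ng/mL). Lysates were run on 8−12% SDS-PAGE and immunoblotted for p-CSF1R (Tyr723), CSF1R, p-AKT, AKT and GAPDH. Bands were quantified and normalized to GAPDH. Mean ± SEM of at least three experiments.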

RAW264.7 [5] = assay: Inhibition of protumorigenic potential of mouse RAW264.7 cells assessed as abrogation of human LNCAP cell growth enhancement of macrophages at 0.08 uM co-cultured for 48 hrs by CCK8 assay relative to control; type: functional; settings: RAW264.7, 48 h
Summary of the method: (§2)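 LNCaP cells, (2−4) × 10^5, were seeded in the lower transwell chamber. After 2 h, (1−2) × 10^6 RAW264.7 cells were added in a 0.4 μm insert. Compound at 0.016–2.0 μM was added to the top chamber and cells were cocultured 48 h at 37 °C. LNCaP cells were then imaged and counted by CCK8. Run three times, each in triplicate.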

[6] = target: Proto-oncogene tyrosine-protein kinase receptor Ret (Homo sapiens) (UniProt P07949); assay: Inhibition of human RET (E713 to D1014 residues) expressed in bacterial expression system at 100 nM by KINOMEscan assay relative to control
RAW264.7 [7] = assay: Antimigratory activity against mouse RAW264.7 cells assessed as inhibition of human LNCaP-MDV-CM mediated macrophage migration at 5 uM after 24 hrs by crystal violet staining based transwell assay relative to control; type: functional; settings: RAW264.7, 24 h
Summary of the method: (§3)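 RAW264.7 cells, (2−4) × 10^5, were placed serum-free in the upper insert of a transwell. The lower chamber held conditioned medium from LNCaP cells grown 48 h in 10% FBS RPMI 1640 with 10 μM MDV3100 or DMSO. Compound at 0.625–5.0 μM was added to the top chamber for 24 h at 37 °C. Migrated cells were fixed in methanol, stained with 0.25% crystal violet and counted in six random fields at 200×. Three independent experiments.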

RAW264.7 [8] = assay: Antimigratory activity against mouse RAW264.7 cells assessed as inhibition of human LNCaP-MDV-CM mediated macrophage migration after 24 hrs by crystal violet staining based transwell assay; type: functional, cell-based; summary of the method: as §3
RAW264.7 [9] = assay: Inhibition of protumorigenic potential of mouse RAW264.7 cells assessed as abrogation of human LNCAP cell growth enhancement of macrophages co-cultured for 48 hrs by CCK8 assay; type: functional, cell-based; summary of the method: as §2
[10] = target: Macrophage colony-stimulating factor 1 receptor (Homo sapiens, UniProt P07333); assay: Inhibition of recombinant human His-tagged CSF1R cytoplasmic domain (538 to 910 residues) expressed in baculovirus using tyr4 peptide as substrate after 1 hr by FRET-based Z'-Lyte assay
Summary of the method: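 Z′-Lyte FRET assay with CSF1R or EGFR and 2 μM Tyr4 peptide substrate in 1× kinase buffer. ATP was supplied as a 100 μM solution, a stock and not the final concentration. Compounds were 3-fold serially diluted in DMSO. Reaction ran 1 h at room temperature, followed by 1 h development and a stop reagent. Phospho-peptide, no-ATP and DMSO controls were included. IC50 by curve fitting; mean of at least three independent experiments.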

RAW264.7 [11] = assay: Downregulation of MMP9 mRNA expression in mouse RAW264.7 cells after 48 hrs by qRT-PCR analysis relative to DMSO; type: functional, cell-based; summary of the method: as §1
RAW264.7 [12] = assay: Inhibition of protumorigenic potential of mouse RAW264.7 cells assessed as abrogation of human LNCAP cell growth enhancement of macrophages at 0.4 uM co-cultured for 48 hrs by CCK8 assay relative to control; type: functional; settings: RAW264.7, 48 h; summary of the method: as §2

Sequence of Macrophage colony-stimulating factor 1 receptor (P07333 whole entry, the tested form may be a part): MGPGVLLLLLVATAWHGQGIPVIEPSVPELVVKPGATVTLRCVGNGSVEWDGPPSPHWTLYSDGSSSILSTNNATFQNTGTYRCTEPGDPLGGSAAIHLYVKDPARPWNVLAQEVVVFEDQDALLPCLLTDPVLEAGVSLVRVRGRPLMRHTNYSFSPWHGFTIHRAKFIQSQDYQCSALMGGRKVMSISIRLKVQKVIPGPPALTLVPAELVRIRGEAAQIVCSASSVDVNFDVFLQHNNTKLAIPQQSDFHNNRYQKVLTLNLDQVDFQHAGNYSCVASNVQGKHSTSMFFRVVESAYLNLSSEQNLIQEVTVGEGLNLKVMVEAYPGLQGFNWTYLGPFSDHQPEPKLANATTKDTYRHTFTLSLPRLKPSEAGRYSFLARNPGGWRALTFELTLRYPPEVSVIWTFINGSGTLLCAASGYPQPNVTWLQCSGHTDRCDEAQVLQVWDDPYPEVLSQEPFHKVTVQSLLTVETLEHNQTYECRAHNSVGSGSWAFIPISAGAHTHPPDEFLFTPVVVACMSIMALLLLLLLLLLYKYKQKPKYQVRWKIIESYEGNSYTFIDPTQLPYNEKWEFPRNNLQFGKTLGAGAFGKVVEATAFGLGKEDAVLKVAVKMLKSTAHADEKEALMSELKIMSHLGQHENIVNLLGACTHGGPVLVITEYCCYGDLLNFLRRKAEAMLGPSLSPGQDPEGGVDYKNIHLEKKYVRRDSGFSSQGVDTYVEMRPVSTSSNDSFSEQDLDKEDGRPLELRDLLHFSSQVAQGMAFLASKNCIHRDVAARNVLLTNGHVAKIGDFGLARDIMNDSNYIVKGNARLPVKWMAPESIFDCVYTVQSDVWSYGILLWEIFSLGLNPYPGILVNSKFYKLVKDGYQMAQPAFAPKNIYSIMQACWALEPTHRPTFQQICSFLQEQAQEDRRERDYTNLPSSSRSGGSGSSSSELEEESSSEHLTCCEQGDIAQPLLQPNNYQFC
Sequence of Epidermal growth factor receptor (P00533 whole entry, the tested form may be a part): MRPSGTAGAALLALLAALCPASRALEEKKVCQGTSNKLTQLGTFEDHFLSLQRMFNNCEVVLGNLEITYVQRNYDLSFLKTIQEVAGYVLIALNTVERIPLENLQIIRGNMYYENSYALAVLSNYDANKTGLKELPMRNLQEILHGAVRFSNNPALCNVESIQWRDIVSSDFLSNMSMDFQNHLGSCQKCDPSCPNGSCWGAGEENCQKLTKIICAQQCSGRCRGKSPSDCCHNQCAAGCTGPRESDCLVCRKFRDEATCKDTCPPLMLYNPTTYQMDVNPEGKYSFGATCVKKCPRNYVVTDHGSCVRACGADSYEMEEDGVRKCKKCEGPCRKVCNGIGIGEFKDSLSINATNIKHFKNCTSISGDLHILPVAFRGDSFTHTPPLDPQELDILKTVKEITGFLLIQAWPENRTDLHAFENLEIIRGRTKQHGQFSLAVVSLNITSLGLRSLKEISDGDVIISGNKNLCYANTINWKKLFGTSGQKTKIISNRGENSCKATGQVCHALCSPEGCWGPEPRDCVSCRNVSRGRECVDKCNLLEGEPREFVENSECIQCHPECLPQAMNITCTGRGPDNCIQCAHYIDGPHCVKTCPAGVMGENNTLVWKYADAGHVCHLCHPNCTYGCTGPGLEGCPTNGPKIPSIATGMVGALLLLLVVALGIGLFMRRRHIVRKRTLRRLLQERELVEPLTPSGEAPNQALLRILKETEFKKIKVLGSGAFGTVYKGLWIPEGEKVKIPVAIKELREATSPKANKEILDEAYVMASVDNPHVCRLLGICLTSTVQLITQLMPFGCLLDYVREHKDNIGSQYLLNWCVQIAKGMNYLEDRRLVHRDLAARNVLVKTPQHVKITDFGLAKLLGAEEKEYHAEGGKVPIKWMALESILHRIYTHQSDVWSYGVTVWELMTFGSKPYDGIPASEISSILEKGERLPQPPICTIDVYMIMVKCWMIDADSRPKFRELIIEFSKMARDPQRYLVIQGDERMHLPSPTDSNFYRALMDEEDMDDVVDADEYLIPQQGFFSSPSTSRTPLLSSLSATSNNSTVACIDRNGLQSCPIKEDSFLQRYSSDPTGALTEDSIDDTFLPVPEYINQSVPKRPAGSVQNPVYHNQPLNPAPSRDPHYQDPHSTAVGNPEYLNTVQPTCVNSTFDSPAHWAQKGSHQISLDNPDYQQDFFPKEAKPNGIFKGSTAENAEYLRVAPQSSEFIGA
Sequence of Proto-oncogene tyrosine-protein kinase receptor Ret (Homo sapiens) (P07949 whole entry, the tested form may be a part): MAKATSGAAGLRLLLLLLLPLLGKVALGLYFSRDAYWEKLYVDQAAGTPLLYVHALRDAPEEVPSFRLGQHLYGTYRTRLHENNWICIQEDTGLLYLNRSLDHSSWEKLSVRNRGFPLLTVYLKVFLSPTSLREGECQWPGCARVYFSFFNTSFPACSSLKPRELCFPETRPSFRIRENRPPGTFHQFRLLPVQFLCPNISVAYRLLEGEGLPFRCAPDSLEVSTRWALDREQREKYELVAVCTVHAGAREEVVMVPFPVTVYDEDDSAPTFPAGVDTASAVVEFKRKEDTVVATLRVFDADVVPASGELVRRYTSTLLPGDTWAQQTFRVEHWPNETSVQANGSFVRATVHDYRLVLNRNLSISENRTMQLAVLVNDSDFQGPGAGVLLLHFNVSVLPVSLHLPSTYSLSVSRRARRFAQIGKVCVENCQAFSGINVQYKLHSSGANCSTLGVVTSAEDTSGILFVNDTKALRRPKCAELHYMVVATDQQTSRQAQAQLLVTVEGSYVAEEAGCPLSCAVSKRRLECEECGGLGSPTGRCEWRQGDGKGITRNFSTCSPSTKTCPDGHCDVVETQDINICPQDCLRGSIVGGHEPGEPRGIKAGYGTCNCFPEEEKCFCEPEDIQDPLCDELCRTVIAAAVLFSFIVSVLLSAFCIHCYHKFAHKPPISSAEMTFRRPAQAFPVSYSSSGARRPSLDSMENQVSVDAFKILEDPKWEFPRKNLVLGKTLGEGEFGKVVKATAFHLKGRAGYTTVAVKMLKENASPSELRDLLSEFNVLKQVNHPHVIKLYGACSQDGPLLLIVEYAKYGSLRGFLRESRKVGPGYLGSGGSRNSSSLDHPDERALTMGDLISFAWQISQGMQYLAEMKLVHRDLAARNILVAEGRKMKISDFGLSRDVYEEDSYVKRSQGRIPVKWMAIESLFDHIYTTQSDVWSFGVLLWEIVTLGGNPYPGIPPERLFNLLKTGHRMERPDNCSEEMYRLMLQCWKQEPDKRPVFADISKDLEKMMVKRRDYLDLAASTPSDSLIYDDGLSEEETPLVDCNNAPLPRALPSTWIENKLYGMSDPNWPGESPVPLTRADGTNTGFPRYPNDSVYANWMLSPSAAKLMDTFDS
Sequence of Fibroblast growth factor receptor 3 (P22607 whole entry, the tested form may be a part): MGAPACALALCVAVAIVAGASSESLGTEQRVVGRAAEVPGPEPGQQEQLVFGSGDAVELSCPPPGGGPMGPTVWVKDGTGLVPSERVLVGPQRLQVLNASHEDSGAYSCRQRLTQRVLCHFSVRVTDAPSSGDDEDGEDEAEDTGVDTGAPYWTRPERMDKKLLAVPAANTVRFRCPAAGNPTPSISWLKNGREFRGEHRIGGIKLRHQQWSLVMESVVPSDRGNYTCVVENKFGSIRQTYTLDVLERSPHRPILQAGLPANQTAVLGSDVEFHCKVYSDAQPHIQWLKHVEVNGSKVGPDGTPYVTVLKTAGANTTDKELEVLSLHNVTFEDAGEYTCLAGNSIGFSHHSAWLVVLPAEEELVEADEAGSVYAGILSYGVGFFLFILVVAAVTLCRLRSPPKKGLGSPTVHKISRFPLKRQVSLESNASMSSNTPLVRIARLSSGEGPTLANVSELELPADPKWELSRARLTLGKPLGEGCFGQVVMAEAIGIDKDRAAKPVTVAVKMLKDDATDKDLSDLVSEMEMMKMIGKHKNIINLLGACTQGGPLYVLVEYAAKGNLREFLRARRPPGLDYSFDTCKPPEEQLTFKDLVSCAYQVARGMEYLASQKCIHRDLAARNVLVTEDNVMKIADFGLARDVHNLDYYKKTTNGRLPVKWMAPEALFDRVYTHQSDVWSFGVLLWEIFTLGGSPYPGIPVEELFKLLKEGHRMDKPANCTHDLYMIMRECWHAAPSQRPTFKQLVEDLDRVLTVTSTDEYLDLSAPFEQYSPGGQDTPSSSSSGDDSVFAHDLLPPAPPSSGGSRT

pIC50 [2]: 7.40
Ratio IC50 (Homo sapiens): 10 to 35
pIC50 [3]: 6.44
inhibition [4]: 50%
inhibition [6]: > 90%
pIC50 [10]: 8.52
Compound: CCC(=O)N1CC[C@H](N2C(=O)N(c3cc(OC)ccc3Cl)Cc3cnc(Nc4ccc(N5CCN(C6COC6)CC5)c(C)c4)nc32)C1
Activity (RAW264.7 [1]): Dose-dependent effect
inhibition at 0.08 µM (RAW264.7 [5]): 70%
inhibition at 5 µM (RAW264.7 [7]): 90.7%
inhibition (RAW264.7 [8]): Dose-dependent effect
inhibition (RAW264.7 [9]): Dose-dependent effect
Activity (RAW264.7 [11]): Dose-dependent effect
inhibition at 0.4 µM (RAW264.7 [12]): 85%

From ChEMBL document CHEMBL4033795, “Design, Synthesis, and Structure-Activity Relationship Study of 2-Oxo-3,4-dihydropyrimido[4,5- d]pyrimidines as New Colony Stimulating Factor 1 Receptor (CSF1R) Kinase Inhibitors” (J Med Chem, 2018)
